{"data": "Assay results from different studies", "matrix": "plasma", "note": "Compare with care: the assays were run in different laboratories."}
{"SMILES": "C[C@H]1CN(CC2CCN(c3ccc(C4CCC(=O)NC4=O)cc3F)CC2)CC[C@H]1NS(=O)(=O)c1ccc(Nc2ncc(C(F)(F)F)c(N3CCC[C@](C)(O)C3)n2)c(F)c1 (stereo partly shown)", "host": "rat", "route": "intravenous", "dose": "2 mg/kg", "half-life [h]": 4.6}
{"SMILES": "C=CC(=O)N1CCC([C@@H]2CCNc3c(C(N)=O)c(-c4ccc(Oc5ccccc5)cc4)nn32)CC1", "host": "Sprague-Dawley rat", "route": "oral", "dose": "16 mg/kg", "half-life [h]": 2.24}
{"SMILES": "CCONC(=O)N1CCC[C@H](C(=O)NCc2nc(-c3ccc(C#N)cc3)cs2)C1", "host": "male Sprague-Dawley rat", "route": "oral", "dose": "3 mg/kg", "half-life [h]": 14}
{"SMILES": "C[C@H]1Oc2cc(cnc2N)-c2c(nn(C)c2C#N)CN(C)C(=O)c2ccc(F)cc21", "host": "male Sprague-Dawley rat", "route": "oral", "dose": "50 mg/kg", "notes": "single dose", "half-life [h]": 17.6}
{"SMILES": "Cc1cc(S(=O)(=O)N[C@H]2CC[C@H](CN3CCN(c4ccc(C5CCC(=O)NC5=O)c(Cl)c4)CC3)CC2)ccc1Nc1ncc(C(F)(F)F)c(N2CCC[C@](C)(O)C2)n1 (stereo partly shown)", "host": "rat", "route": "intravenous", "dose": "2 mg/kg", "half-life [h]": 2.9}
{"SMILES": "CC(=O)c1c(C)c2cnc(Nc3ccc(N4CCNCC4)cn3)nc2n(C2CCCC2)c1=O", "host": "male Sprague-Dawley rat", "route": "intravenous", "dose": "5 mg/kg", "half-life [h]": 2.1}
{"SMILES": "COc1cc(C2C3=C(COC3=O)N(CCO)c3cc4c(cc32)CCC4)cc(OC)c1OC (stereo not shown)", "host": "female Sprague-Dawley rat", "route": "intraperitoneal", "dose": "50 mg/kg", "half-life [h]": 8.61}
{"SMILES": "CNS(=O)(=O)c1ccc(Nc2ncc(C(F)(F)F)c([C@H]3CC[C@@](C)(O)CC3)n2)c(C)c1", "host": "rat", "route": "intravenous", "dose": "2 mg/kg", "half-life [h]": 1.3}
{"SMILES": "[2H]c1cc(C)c(NC(=O)c2cnc(Nc3cc(N4CCC(O)CC4)nc(C)n3)s2)c(Cl)c1", "host": "male Sprague-Dawley rat", "route": "intravenous", "dose": "1 mg/kg", "half-life [h]": 1.9}
{"SMILES": "CCCCC(=O)Nc1ccc(-c2ccc3ncn(CCC)c(=O)c3c2)cn1", "host": "male rat", "route": "intravenous", "dose": "2.5 mg/kg", "half-life [h]": 0.582}
{"SMILES": "CC(=O)O[C@@H]1CC[C@@]2(C)[C@@H](CC[C@]3(C)[C@@H]2C(=O)C=C2[C@@H]4[C@@H](C)[C@H](C)CC[C@]4(C)CC[C@]23C)[C@@]1(C)C(=O)O", "host": "female Wistar rat", "route": "oral", "dose": "1 mg/kg", "notes": "single dose", "half-life [h]": 9.9}
{"SMILES": "Cn1c(=O)c2[nH]cnc2n(C)c1=O", "host": "male Sprague-Dawley rat", "route": "intravenous", "dose": "11.25 mg/kg", "half-life [h]": 4.81}
{"SMILES": "CCOCC(=O)N1CCC[C@H](C(=O)NCc2nc(-c3ccc(C)nc3)cs2)C1", "host": "male Sprague-Dawley rat", "route": "intravenous", "dose": "1 mg/kg", "half-life [h]": 2.1}
{"SMILES": "CCCc1nc2c(C)cc(-c3nc4ccccc4n3C)cc2n1Cc1ccc(-c2ccccc2C(=O)O)cc1", "host": "male Sprague-Dawley rat", "route": "oral", "dose": "8 mg/kg", "notes": "single dose", "half-life [h]": 6.84}
{"SMILES": "Cc1cc(S(=O)(=O)NC2CC(N3CC[C@@H](OC4CN(c5cccc6c5n(C)c(=O)n6C5CCC(=O)NC5=O)C4)[C@H](F)C3)C2)ccc1Nc1ncc(C(F)(F)F)c(N2CCC[C@](C)(O)C2)n1 (stereo partly shown)", "host": "rat", "route": "intravenous", "dose": "2 mg/kg", "half-life [h]": 2.4}
{"SMILES": "CC(C)(N)COCC(=O)N1CCC[C@H](C(=O)NCc2nc(-c3ccc(C(F)(F)F)cc3)cs2)C1", "host": "male Sprague-Dawley rat", "route": "intravenous", "dose": "1 mg/kg", "half-life [h]": 7.2}
{"SMILES": "Cc1nc(Nc2ncc(C(=O)Nc3c(C)cccc3Cl)s2)cc(N2CC[C@H](N)C2)n1", "host": "male Sprague-Dawley rat", "route": "intravenous", "dose": "1 mg/kg", "half-life [h]": 3.8}
{"SMILES": "C[C@@]12C[C@@]3(O)O[C@@H](O1)[C@]1(COC(=O)c4ccccc4)[C@H]3C[C@@]12O[C@@H]1O[C@H](CO)[C@@H](O)[C@H](O)[C@H]1O", "host": "male Sprague-Dawley rat", "route": "oral", "dose": "80 mg/kg", "half-life [h]": 11.4}
{"SMILES": "CC[C@H](C)[C@H](NC(=O)[C@@H]1CCCN1C(=O)CNC(=O)[C@H](Cc1ccccc1)NC(=O)[C@H](CC(N)=O)NC(=O)[C@H](CC(N)=O)NC(=O)[C@H](CO)NC(=O)[C@H](CO)NC(=O)[C@H](Cc1c[nH]cn1)NC(=O)[C@H](CCCNC(=N)N)NC(=O)[C@H](CC(C)C)NC(=O)[C@H](Cc1ccccc1)NC(=O)[C@H](CCC(=O)O)NC(=O)[C@H](C)NC(=O)[C@H](CC(C)C)NC(=O)[C@H](CCCNC(=N)N)NC(=O)[C@H](CCC(N)=O)NC(=O)[C@@H](NC(=O)[C@H](C)NC(=O)[C@@H]1CSSC[C@H](NC(=O)[C@H](CCCCN)NC(=O)CC[C@H](NC(=O)CCCCCCCCCCCCCCCCCCC(=O)O)C(=O)O)C(=O)N[C@@H](CC(N)=O)C(=O)N[C@@H]([C@@H](C)O)C(=O)N[C@@H](C)C(=O)N[C@@H]([C@@H](C)O)C(=O)N1)[C@@H](C)O)C(=O)N[C@@H](CC(C)C)C(=O)N1CCC[C@H]1C(=O)N1CCC[C@H]1C(=O)N[C@H](C(=O)N[C@@H](CC(N)=O)C(=O)N[C@H](C(=O)NCC(=O)N[C@@H](CO)C(=O)N[C@@H](CC(N)=O)C(=O)N[C@H](C(=O)N1CCC[C@H]1C(N)=O)[C@@H](C)O)C(C)C)[C@@H](C)O", "host": "male Sprague-Dawley rat", "route": "subcutaneous", "dose": "30 nmol/kg", "notes": "single dose", "half-life [h]": 26.8}
{"SMILES": "CONC(=O)c1cccc2c1cc(C)n2-c1nc2c(c(NCc3ccccc3)n1)CCCN2", "host": "male Sprague-Dawley rat", "route": "oral", "dose": "10 mg/kg", "notes": "single dose", "half-life [h]": 1.15}
{"SMILES": "COc1ccc(N(Cc2csc(-c3ccccc3)n2)C(=O)CCCCCC(=O)NO)cc1", "host": "female Sprague-Dawley rat", "route": "intravenous", "dose": "5 mg/kg", "half-life [h]": 0.63}
{"SMILES": "COc1nc(-c2cccc(-c3ccccc3)c2C)ccc1CNCCNC(=O)CCCCCCCCCCC(=O)N1CCN(CCNC(=O)c2cc3c(=O)n4cccc(C)c4nc3n(CCc3cccs3)c2=N)CC1", "host": "male Sprague-Dawley rat", "route": "intraperitoneal", "dose": "4 mg/kg", "half-life [h]": 4.7}
{"SMILES": "CCOCC(=O)N1CCC[C@H](C(=O)NCc2nc(-c3ccc(C#N)nc3)cs2)C1", "host": "male Sprague-Dawley rat", "route": "oral", "dose": "3 mg/kg", "half-life [h]": 1.6}
{"SMILES": "C[C@H]1CN(c2ccc(C3CCC(=O)NC3=O)cc2F)CCN1CC12CCC(NS(=O)(=O)c3ccc(Nc4ncc(C(F)(F)F)c(N5CCC[C@](C)(O)C5)n4)c(F)c3)(CC1)CO2 (stereo partly shown)", "host": "rat", "route": "intravenous", "dose": "2 mg/kg", "half-life [h]": 3.4}
{"SMILES": "COCC(=O)N1CCC[C@H](C(=O)NCc2nc(-c3ccc(C#N)cc3)cs2)C1", "host": "male Sprague-Dawley rat", "route": "oral", "dose": "3 mg/kg", "half-life [h]": 2.4}
{"SMILES": "CNS(=O)(=O)c1ccc(Nc2ncc3cc(Cl)c(=O)n(C4CCCC4)c3n2)c(C)c1", "host": "rat", "route": "intravenous", "dose": "2 mg/kg", "half-life [h]": 1.2}
{"SMILES": "O=C1CCC(N2Cc3cc(C4CCN(Cc5ccccc5)CC4)ccc3C2=O)C(=O)N1 (stereo not shown)", "host": "male Sprague-Dawley rat", "route": "intravenous", "dose": "1 mg/kg", "half-life [h]": 4.29}
{"SMILES": "Cc1cc(S(=O)(=O)NC2CC(N3CCN(CC4CCN(c5cccc6c5n(C)c(=O)n6C5CCC(=O)NC5=O)CC4)CC3)C2)ccc1Nc1ncc(C(F)(F)F)c(N2CCC[C@](C)(O)C2)n1 (stereo partly shown)", "host": "rat", "route": "intravenous", "dose": "2 mg/kg", "half-life [h]": 5.1}
{"SMILES": "COc1cc(-c2cc(C(C)=O)n3ccccc23)c(OC)cc1Cn1ccnc1", "host": "male Sprague-Dawley rat", "route": "oral", "dose": "5 mg/kg", "half-life [h]": 0.72}
{"SMILES": "COCC(=O)N1CCC[C@H](C(=O)NCc2nc(-c3ccccc3)cs2)C1", "host": "male Sprague-Dawley rat", "route": "oral", "dose": "3 mg/kg", "half-life [h]": 3.9}
{"SMILES": "Cc1cc(S(=O)(=O)NC2CC(N3CCN(CC4CCN(c5ccc6c(c5F)n(C)c(=O)n6C5CCC(=O)NC5=O)CC4)CC3)C2)ccc1Nc1ncc(C(F)(F)F)c(N2CCCC(C)(O)C2)n1 (stereo not shown)", "host": "rat", "route": "intravenous", "dose": "2 mg/kg", "half-life [h]": 7.2}
